# Reference: ChEMBL document CHEMBL3272141, “Potential long-acting anticonvulsants. 2. Synthesis and activity of succinimides containing an alkylating group on nitrogen or at the 3 position” (J Med Chem, 1977)
# Active and inactive are the calls of the source. The calls are words filed in the database; no cut-off is given here.
# Assays:
# Mus musculus [1] = test: Anticonvulsant activity against maximal electroshock-induced seizures in Carworth Farms No.1 mouse up to 300 mg/kg; type: functional, organism-based; set-up: dose 300 mg/kg
# Summary of the method: (§1)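 Male Carworth Farms No. 1 mice were used, with the highest dose tested being 300 mg/kg.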
# Mus musculus [2] = test: Anticonvulsant activity against metrazole-induced seizures in Carworth Farms No.1 mouse up to 300 mg/kg; type: functional, organism-based; set-up: dose 300 mg/kg; summary of the method: as §1
SMILES,Activity (Mus musculus [1]),Activity (Mus musculus [2])
O=C(CCl)NCCCN1C(=O)CC(CCCNC(=O)CCl)(c2ccccc2)C1=O (stereo not drawn),inactive,inactive
O=C(CCl)N1C(=O)CC(c2ccccc2)C1=O (stereo not drawn),inactive,inactive
N#CCN1C(=O)CC(c2ccccc2)C1=O (stereo not drawn),inactive,inactive
O=C(CCl)Nc1ccc(CCN2C(=O)CC(c3ccccc3)C2=O)cc1 (stereo not drawn),inactive,inactive
Nc1ccc(CCN2C(=O)CC(c3ccccc3)C2=O)cc1 (stereo not drawn),inactive,inactive
O=C1C=CC(=O)N1CCN1C(=O)CC(c2ccccc2)C1=O (stereo not drawn),inactive,inactive
O=C(CCl)NCCN1C(=O)CC(c2ccccc2)C1=O (stereo not drawn),inactive,inactive
O=C(O)/C=C\C(=O)NCCN1C(=O)CC(c2ccccc2)C1=O (stereo not drawn),inactive,inactive
CC(=O)Nc1ccc(CCN2C(=O)CC(c3ccccc3)C2=O)cc1 (stereo not drawn),inactive,inactive
O=C1CC(c2ccccc2)C(=O)N1CCc1ccc(N2C(=O)C=CC2=O)cc1 (stereo not drawn),inactive,inactive
O=C1CC(c2ccccc2)C(=O)N1CCc1ccccc1 (stereo not drawn),inactive,inactive
O=C(O)/C=C\C(=O)Nc1ccc(CCN2C(=O)CC(c3ccccc3)C2=O)cc1 (stereo not drawn),inactive,inactive
NCCN1C(=O)CC(c2ccccc2)C1=O (stereo not drawn),inactive,inactive
CN1C(=O)C(CCNC(=O)CCl)C(C)(c2ccccc2)C1=O (stereo not drawn),inactive,inactive
